Values joined by “and” are separate entries in the source; they are usually repeats but may differ in a detail not shown here. Equal values may be shown once.
Test system: HEK-293T
Test: Multiplex assay against HEK293T;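 on Population Tubulin-Different-Phenotype (%): share of the cells with healthy nuclei that show this phenotype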
Format: toxicity, cell-based
Conditions: human
In short: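 Imaging took place on a CQ1 microscope at 37°C and 5% CO2 once compound had been added to live cells stained at seeding with Hoechst33342, BioTracker Green Microtubule Cytoskeleton Dye, MitoTracker Red and Annexin V Alexa Fluor 680. CellPathfinder machine-learning gating classed cells as Hoechst high-intensity objects or normal cells, classed normal cells as having healthy, pyknosed or fragmented nuclei, and classed pyknosed cells as mitotic or apoptotic. Tubulin, mitochondrial-mass and membrane-permeability phenotypes are per cents of the healthy-nucleus cells.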

[1] = 12 h, 1 µM, compound concentration 1 uM, replicate 1
[2] = 12 h, 1 µM, compound concentration 1 uM, replicate 2
[3] = 12 h, 10 µM, compound concentration 10 uM, replicate 1
[4] = 12 h, 10 µM, compound concentration 10 uM, replicate 2
[5] = 24 h, 1 µM, compound concentration 1 uM, replicate 1
[6] = 24 h, 1 µM, compound concentration 1 uM, replicate 2
[7] = 24 h, 10 µM, compound concentration 10 uM, replicate 1
[8] = 24 h, 10 µM, compound concentration 10 uM, replicate 2
[9] = 48 h, 1 µM, compound concentration 1 uM, replicate 1
[10] = 48 h, 1 µM, compound concentration 1 uM, replicate 2
[11] = 48 h, 10 µM, compound concentration 10 uM, replicate 1
[12] = 48 h, 10 µM, compound concentration 10 uM, replicate 2

CN(C)C(=O)N[C@H]1CC[C@H](CCN2CCN(c3cccc(Cl)c3Cl)CC2)CC1.Cl [CARIPRAZINE HYDROCHLORIDE]
Population Apoptotic (%) [1]: 48% | Population Fragmented Nuclei (%) [1]: 12% | Population Healthy Nuclei (%) [1]: 44% | Population Hoechst High Intensity Objects (%) [1]: 13% | Population Membrane Permeable-Phenotype (%) [1]: 1% | Population Mitochondria Different-Phenotype (%) [1]: 88% | Population Mitotic Cells (%) [1]: 51% | Population Normal (%) [1]: 86% | Population Pyknosed Nuclei (%) [1]: 42% | Population Tubulin-Different-Phenotype (%) [1]: 59% | Total Cell Count [1]: 326 | Population Apoptotic (%) [2]: 20% | Population Fragmented Nuclei (%) [2]: 4% | Population Healthy Nuclei (%) [2]: 42% | Population Hoechst High Intensity Objects (%) [2]: 4% | Population Membrane Permeable-Phenotype (%) [2]: 2% | Population Mitochondria Different-Phenotype (%) [2]: 32% | Population Mitotic Cells (%) [2]: 79% | Population Normal (%) [2]: 95% | Population Pyknosed Nuclei (%) [2]: 53% | Population Tubulin-Different-Phenotype (%) [2]: 24% | Total Cell Count [2]: 213 | Population Apoptotic (%) [3]: 85% | Population Fragmented Nuclei (%) [3]: 7% | Population Healthy Nuclei (%) [3]: 25% | Population Hoechst High Intensity Objects (%) [3]: 15% | Population Membrane Permeable-Phenotype (%) [3]: 1% | Population Mitochondria Different-Phenotype (%) [3]: 98% | Population Mitotic Cells (%) [3]: 14% | Population Normal (%) [3]: 84% | Population Pyknosed Nuclei (%) [3]: 67% | Population Tubulin-Different-Phenotype (%) [3]: 98% | Total Cell Count [3]: 285 | Population Apoptotic (%) [4]: 83% | Population Fragmented Nuclei (%) [4]: 4% | Population Healthy Nuclei (%) [4]: 16% | Population Hoechst High Intensity Objects (%) [4]: 6% | Population Membrane Permeable-Phenotype (%) [4]: 6% | Population Mitochondria Different-Phenotype (%) [4]: 96% | Population Mitotic Cells (%) [4]: 16% | Population Normal (%) [4]: 93% | Population Pyknosed Nuclei (%) [4]: 79% | Population Tubulin-Different-Phenotype (%) [4]: 93% | Total Cell Count [4]: 210 | Population Apoptotic (%) [5]: 46% | Population Fragmented Nuclei (%) [5]: 14% | Population Healthy Nuclei (%) [5]: 57% | Population Hoechst High Intensity Objects (%) [5]: 11% | Population Membrane Permeable-Phenotype (%) [5]: 1% | Population Mitochondria Different-Phenotype (%) [5]: 77% | Population Mitotic Cells (%) [5]: 53% | Population Normal (%) [5]: 88% | Population Pyknosed Nuclei (%) [5]: 27% | Population Tubulin-Different-Phenotype (%) [5]: 55% | Total Cell Count [5]: 379 | Population Apoptotic (%) [6]: 12% | Population Fragmented Nuclei (%) [6]: 2% | Population Healthy Nuclei (%) [6]: 63% | Population Hoechst High Intensity Objects (%) [6]: 2% | Population Membrane Permeable-Phenotype (%) [6]: 4% | Population Mitochondria Different-Phenotype (%) [6]: 34% | Population Mitotic Cells (%) [6]: 87% | Population Normal (%) [6]: 97% | Population Pyknosed Nuclei (%) [6]: 33% | Population Tubulin-Different-Phenotype (%) [6]: 33% | Total Cell Count [6]: 275 | Population Apoptotic (%) [7]: 90% | Population Fragmented Nuclei (%) [7]: 11% | Population Healthy Nuclei (%) [7]: 29% | Population Hoechst High Intensity Objects (%) [7]: 14% | Population Membrane Permeable-Phenotype (%) [7]: 0% | Population Mitochondria Different-Phenotype (%) [7]: 98% | Population Mitotic Cells (%) [7]: 9% | Population Normal (%) [7]: 85% | Population Pyknosed Nuclei (%) [7]: 59% | Population Tubulin-Different-Phenotype (%) [7]: 100% | Total Cell Count [7]: 289 | Population Apoptotic (%) [8]: 87% | Population Fragmented Nuclei (%) [8]: 3% | Population Healthy Nuclei (%) [8]: 37% | Population Hoechst High Intensity Objects (%) [8]: 7% | Population Membrane Permeable-Phenotype (%) [8]: 2% | Population Mitochondria Different-Phenotype (%) [8]: 97% | Population Mitotic Cells (%) [8]: 12% | Population Normal (%) [8]: 92% | Population Pyknosed Nuclei (%) [8]: 58% | Population Tubulin-Different-Phenotype (%) [8]: 96% | Total Cell Count [8]: 241 | Population Apoptotic (%) [9]: 29% | Population Fragmented Nuclei (%) [9]: 9% | Population Healthy Nuclei (%) [9]: 78% | Population Hoechst High Intensity Objects (%) [9]: 7% | Population Membrane Permeable-Phenotype (%) [9]: 0% | Population Mitochondria Different-Phenotype (%) [9]: 37% | Population Mitotic Cells (%) [9]: 70% | Population Normal (%) [9]: 92% | Population Pyknosed Nuclei (%) [9]: 12% | Total Cell Count [9]: 609 | Population Apoptotic (%) [10]: 10% | Population Fragmented Nuclei (%) [10]: 6% | Population Healthy Nuclei (%) [10]: 80% | Population Hoechst High Intensity Objects (%) [10]: 2% | Population Membrane Permeable-Phenotype (%) [10]: 2% | Population Mitochondria Different-Phenotype (%) [10]: 15% | Population Mitotic Cells (%) [10]: 89% | Population Normal (%) [10]: 97% | Population Pyknosed Nuclei (%) [10]: 13% | Population Tubulin-Different-Phenotype (%) [10]: 35% | Total Cell Count [10]: 516 | Population Apoptotic (%) [11]: 78% | Population Fragmented Nuclei (%) [11]: 16% | Population Healthy Nuclei (%) [11]: 41% | Population Hoechst High Intensity Objects (%) [11]: 15% | Population Membrane Permeable-Phenotype (%) [11]: 0% | Population Mitochondria Different-Phenotype (%) [11]: 99% | Population Mitotic Cells (%) [11]: 21% | Population Normal (%) [11]: 84% | Population Pyknosed Nuclei (%) [11]: 42% | Population Tubulin-Different-Phenotype (%) [11]: 94% | Total Cell Count [11]: 342 | Population Apoptotic (%) [12]: 82% | Population Fragmented Nuclei (%) [12]: 7% | Population Healthy Nuclei (%) [12]: 51% | Population Hoechst High Intensity Objects (%) [12]: 6% | Population Mitochondria Different-Phenotype (%) [12]: 95% | Population Mitotic Cells (%) [12]: 17% | Population Normal (%) [12]: 93% | Population Pyknosed Nuclei (%) [12]: 41% | Population Tubulin-Different-Phenotype (%) [12]: 92% | Total Cell Count [12]: 274

CCOCCn1cc(C(=O)Nc2ccc(-n3nc(-c4cccnc4)cc3C(F)(F)F)cn2)ccc1=O [BI 1935]
Population Fragmented Nuclei (%) [3]: 15% and 16% and 10% | Population Healthy Nuclei (%) [3]: 27% and 50% and 70% | Population Hoechst High Intensity Objects (%) [3]: 20% and 15% and 10% | Population Membrane Permeable-Phenotype (%) [3]: 6% | Population Mitotic Cells (%) [3]: 30% and 78% and 83% | Population Normal (%) [3]: 80% and 84% and 89% | Total Cell Count [3]: 285 and 667 and 651 | Population Fragmented Nuclei (%) [4]: 3% and 7% | Population Healthy Nuclei (%) [4]: 29% and 84% and 87% | Population Membrane Permeable-Phenotype (%) [4]: 3% and 10% and 2% | Population Mitotic Cells (%) [4]: 71% and 84% and 95% | Population Normal (%) [4]: 91% and 96% and 97% | Population Fragmented Nuclei (%) [7]: 20% and 16% and 10% | Population Healthy Nuclei (%) [7]: 33% and 62% and 81% | Population Hoechst High Intensity Objects (%) [7]: 18% and 14% | Population Mitotic Cells (%) [7]: 29% and 75% and 80% | Population Normal (%) [7]: 81% and 85% | Total Cell Count [7]: 309 and 632 and 787 | Population Healthy Nuclei (%) [8]: 43% and 88% and 71% | Population Hoechst High Intensity Objects (%) [8]: 2% and 4% | Population Mitotic Cells (%) [8]: 53% and 88% and 98% | Population Normal (%) [8]: 97% and 95% | Population Apoptotic (%) [11]: 59% | Population Fragmented Nuclei (%) [11]: 22% | Population Healthy Nuclei (%) [11]: 33% | Population Hoechst High Intensity Objects (%) [11]: 17% | Population Membrane Permeable-Phenotype (%) [11]: 2% | Population Mitochondria Different-Phenotype (%) [11]: 89% | Population Mitotic Cells (%) [11]: 40% | Population Normal (%) [11]: 82% | Population Pyknosed Nuclei (%) [11]: 44% | Population Tubulin-Different-Phenotype (%) [11]: 93% | Total Cell Count [11]: 341 | Population Apoptotic (%) [12]: 33% | Population Fragmented Nuclei (%) [12]: 4% | Population Healthy Nuclei (%) [12]: 61% | Population Hoechst High Intensity Objects (%) [12]: 4% | Population Membrane Permeable-Phenotype (%) [12]: 6% | Population Mitochondria Different-Phenotype (%) [12]: 55% | Population Mitotic Cells (%) [12]: 66% | Population Normal (%) [12]: 95% | Population Pyknosed Nuclei (%) [12]: 33% | Population Tubulin-Different-Phenotype (%) [12]: 79% | Total Cell Count [12]: 283
